The test system of data set [1] is Homo sapiens. The data set is described as follows: Non-renal clearance in healthy human at 500 mg, iv. Particulars: in vivo. It counts as ADME, organism-based. In short, it runs like this:
(§1)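 Healthy volunteers (n = 12) got a single 1-h 500-mg IV infusion. Plasma was sampled predose and at 0.25–12 h and assayed by LC-MS/MS (LLOQ 0.1 μg/ml). Noncompartmental analysis gave CL = dose/AUC0-∞ and CL_R = 0–12 h urinary amount/AUC0-12. Nonrenal CL = CL − CL_R. Values are means ± SD.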

Data set [2] in a line: (§2) Clearance in healthy human at 500 mg, iv. It counts as ADME, organism-based. Particulars: in vivo, 500 mg. In short, it runs like this:
as §1

For data set [3], the system named is Homo sapiens. The data set is described as §2. It counts as ADME, organism-based. Particulars: in vivo. Put shortly:
as §1

Data set [4] deals with Homo sapiens. The data set is described as follows: Toxicity in healthy human assessed as pancreatitis at 500 mg, iv after 2 days. It counts as organism-based. Particulars: in vivo, 48 h.
The nature of data set [5]: (§3) Clearance in end stage renal disease patient undergoing 12 hours continuous venovenous hemodiafiltration at 500 mg, iv. It counts as ADME, organism-based. Particulars: human, in vivo, 500 mg.
Data set [6] deals with Homo sapiens. Described as §3. It counts as ADME, organism-based. Particulars: in vivo, 12 h.
The nature of data set [7]: Renal clearance in healthy human at 500 mg, iv. Particulars: in vivo, read-out: CL_renal (converted). It counts as ADME, organism-based, Kidney. In short, it runs like this: as §1
The nature of data set [8]: (§4) Clearance in end stage renal disease patient undergoing 12 hours continuous venovenous hemofiltration at 500 mg, iv. It counts as ADME, organism-based. Particulars: human, in vivo, 500 mg.
Data set [9] relates to Homo sapiens. The data set is described as §4. It counts as ADME, organism-based. Particulars: in vivo, 12 h.
Data set [10] can be described thus: AUC (0 to infinity) in end stage renal disease patient undergoing 12 hours continuous venovenous hemofiltration at 500 mg, iv. It counts as ADME, organism-based. Set-up: dose 500 mg, time infinity, route intravenous. Particulars: human, plasma.
Data set [11] in a line: AUC (0 to infinity) in end stage renal disease patient undergoing 12 hours continuous venovenous hemodiafiltration at 500 mg, iv. It counts as ADME, organism-based. Set-up: dose 500 mg, route intravenous, time infinity. Particulars: human, plasma.
Data set [12] concerns Homo sapiens. The data set is described as follows: Non-renal clearance in end stage renal disease patient undergoing 12 hours continuous venovenous hemodiafiltration at 500 mg, iv. It counts as ADME, organism-based. Particulars: in vivo. Put shortly:
(§5)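 For dialysis-dependent subjects on CVVH or CVVHDF after a 1-h 500-mg IV infusion, nonrenal CL = CL − (CL_R + CL_CRRT). CL_CRRT was the UF (or UF/dialysate) flow rate for each collection interval × the average sieving (or saturation) coefficient, where each coefficient is the fluid/plasma concentration ratio from paired samples at 1.25–12 h. Values are means ± SD.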

The subject of data set [13] is Homo sapiens. Kind of data set: Non-renal clearance in end stage renal disease patient undergoing 12 hours continuous venovenous hemofiltration at 500 mg, iv. It counts as ADME, organism-based. Particulars: in vivo. Put shortly: as §5
Data set [14] can be described thus: Terminal half life in end stage renal disease patient undergoing 12 hours continuous venovenous hemofiltration at 500 mg, iv. It counts as ADME, organism-based. Particulars: human, in vivo, read-out: beta t1/2 (converted). In short, it runs like this: (§6)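 Prefilter plasma was taken up to 12 h and measured by LC-MS/MS. Terminal λz came from log-linear regression over 1.5–12 h, and t1/2 = 0.693/λz (noncompartmental).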

Data set [15] can be described thus: Terminal half life in end stage renal disease patient undergoing 12 hours continuous venovenous hemodiafiltration at 500 mg, iv. It counts as ADME, organism-based. Particulars: human, in vivo, read-out: beta t1/2 (converted). Put shortly: as §6
In data set [16] the test system is Homo sapiens. The data set is described as follows: Toxicity in healthy human assessed as pancreatitis at 500 mg, iv after 1 day. It counts as organism-based. Particulars: in vivo, 24 h.

The source of these data is ChEMBL document CHEMBL1687854 (Antimicrob Agents Chemother, 2011).

As usually defined, the AUC(0-inf) is total exposure, with the tail of the curve extrapolated. High values mean more exposure, low ones less exposure.

Take `C[C@@H](O)[C@@H](C(=O)O)[C@@H]1NC(C(=O)O)=C(S[C@@H]2CN[C@H](CNS(N)(=O)=O)C2)[C@@H]1C`: the CL with Homo sapiens [1] is 14.2 L/h.
`C[C@@H](O)[C@H]1C(=O)N2C(C(=O)O)=C(S[C@@H]3CN[C@H](CNS(N)(=O)=O)C3)[C@H](C)[C@H]12` [DORIPENEM]: the clearance in [2] amounted to 265 mL/min; in data set [5], 98.2 mL/min; in data set [8], 82.4 mL/min. Besides, the CL worked out at 15.9 L/h in the data set with Homo sapiens [3]; 5.98 L/h in the data set with Homo sapiens [6]; 4.94 L/h in the data set with Homo sapiens [9]; 4.22 L/h in the data set on Homo sapiens [12]; 3.58 L/h in the data set with Homo sapiens [13]; 6.73 L/h in the data set with Homo sapiens [1]. For the same molecule, the results for the Activity entry with Homo sapiens [4] and in the data set with Homo sapiens [16] were “Non-toxic” and “Toxic”, respectively. Moreover, the CL renal in data set [7] is 153 mL/min. The AUC(0-inf) stood at 114 µg·h/mL in [10] and 87.5 µg·h/mL in [11]. The half-life is 4.24 h in [14] and 3.87 h in data set [15].
